Assay results as given in ChEMBL document CHEMBL1155395, “Discovery of substituted biphenyl imidazoles as potent, bioavailable bombesin receptor subtype-3 agonists” (Bioorg Med Chem Lett, 2010).
pEC50, pIC50: −log10 of the molar value. The source made the active and inactive calls. The rule behind the calls is not given here.

How the values were obtained:
[1] = molecular target: T1, Bombesin receptor subtype-3 (Homo sapiens, UniProt P32247); assay: Agonistic activity at human BRS3 expressed in HEK293AEO cells by aequorin bioluminescence assay; type: functional, cell-based
T1 sequence (P32247 whole entry): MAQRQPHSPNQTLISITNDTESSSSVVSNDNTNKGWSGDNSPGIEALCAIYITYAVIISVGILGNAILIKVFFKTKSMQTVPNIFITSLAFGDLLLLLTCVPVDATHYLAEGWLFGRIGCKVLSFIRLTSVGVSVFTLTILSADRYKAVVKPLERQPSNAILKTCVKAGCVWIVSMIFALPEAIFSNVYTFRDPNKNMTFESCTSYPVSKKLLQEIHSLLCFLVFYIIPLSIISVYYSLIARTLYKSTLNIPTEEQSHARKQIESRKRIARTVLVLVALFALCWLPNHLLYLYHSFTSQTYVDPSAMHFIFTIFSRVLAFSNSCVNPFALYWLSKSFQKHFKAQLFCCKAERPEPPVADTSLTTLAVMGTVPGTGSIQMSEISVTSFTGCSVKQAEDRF

[2] = molecular target: T2, Bombesin receptor subtype-3 (Homo sapiens) (UniProt P32247); assay: Agonistic activity at human BRS3 expressed in HEK293AEO at 10 uM cells by aequorin bioluminescence assay relative to dY peptide; type: functional, cell-based
T2 sequence (whole entry): T1 sequence (P32247 whole entry)

[3] = molecular target: T3, Bombesin receptor subtype-3 (Mus musculus, UniProt O54798); assay: Agonistic activity at mouse BRS3 expressed in HEK293AEO cells by aequorin bioluminescence assay; type: functional, cell-based
T3 sequence (O54798 whole entry): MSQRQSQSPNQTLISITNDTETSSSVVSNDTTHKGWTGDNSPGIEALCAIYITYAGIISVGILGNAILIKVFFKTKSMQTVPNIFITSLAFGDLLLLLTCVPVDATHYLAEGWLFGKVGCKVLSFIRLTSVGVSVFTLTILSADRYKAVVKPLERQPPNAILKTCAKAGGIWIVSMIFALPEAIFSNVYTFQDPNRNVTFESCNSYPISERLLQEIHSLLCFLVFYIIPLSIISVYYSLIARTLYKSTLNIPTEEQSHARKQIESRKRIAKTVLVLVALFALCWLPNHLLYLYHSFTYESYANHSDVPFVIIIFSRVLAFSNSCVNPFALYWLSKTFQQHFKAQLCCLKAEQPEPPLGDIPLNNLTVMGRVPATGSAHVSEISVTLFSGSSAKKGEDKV

[4] = molecular target: T4, Bombesin receptor subtype-3 (Mus musculus) (UniProt O54798); assay: Agonistic activity at mouse BRS3 expressed in HEK293AEO cells at 10 uM by aequorin bioluminescence assay relative to dY peptide; type: functional, cell-based
T4 sequence (whole entry): T3 sequence (O54798 whole entry)

[5] = Oral bioavailability in Sprague-Dawley rat at 4 mg/kg; type: ADME, organism-based; details: in vivo
In short: (§1)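 Sprague-Dawley rats given compound as solution in EtOH/PEG400/water (10:40:50), 1 mg/kg iv and 4 mg/kg po; clearance, steady-state volume of distribution, half-life, oral bioavailability and dose-normalised AUC derived.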

[6] = Clearance in Sprague-Dawley rat at 1 mg/kg, iv and 4 mg/kg, po; type: ADME, organism-based; details: in vivo; in short: as §1
[7] = Volume of distribution at steady state in Sprague-Dawley rat at 1 mg/kg, iv and 4 mg/kg, po; type: ADME, organism-based; details: in vivo, read-out: Vdss; in short: as §1
[8] = Half life in Sprague-Dawley rat at 1 mg/kg, iv and 4 mg/kg, po; type: ADME, organism-based; details: in vivo; in short: as §1
Rattus norvegicus = assay: Reduction of food intake in rat at 25 ug, icv; type: functional; parameters: scale not given: the % may be the effect or the level left
In short: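 Rats dosed intracerebroventricularly with 25 µg; food intake compared with animals receiving vehicle (20% PG/water).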

Mus musculus = assay: Effect on food intake in po dosed diet-induced obese mouse; type: functional, organism-based
[9] = molecular target: T1, Bombesin receptor subtype-3; assay: Displacement of [125I]-[D-Tyr6,beta-Ala11,Phe13,Nle14]bombesin from human BRS3 expressed in NFAT-CHO cells after 2 hrs by liquid scintillation counting; type: cell-based
In short: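 Membranes (1–4 µg protein) from NFAT-CHO cells expressing human BRS-3, incubated with 0.3 pM 125I-dY-peptide and a range of test compound concentrations in 50 mM Tris pH 7.2, 5 mM MgCl2, 0.1% BSA, 2 h at room temperature; bound/free separated by GF/c filtration with PBS washes; filter radioactivity by scintillation counting; mean of at least three runs.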

[10] = molecular target: T5, Bombesin receptor subtype-3 (Rattus norvegicus, UniProt Q8K418); assay: Agonistic activity at rat BRS3 expressed in HEK293AEO at 10 uM by aequorin bioluminescence assay; type: functional
T5 sequence (Q8K418 whole entry): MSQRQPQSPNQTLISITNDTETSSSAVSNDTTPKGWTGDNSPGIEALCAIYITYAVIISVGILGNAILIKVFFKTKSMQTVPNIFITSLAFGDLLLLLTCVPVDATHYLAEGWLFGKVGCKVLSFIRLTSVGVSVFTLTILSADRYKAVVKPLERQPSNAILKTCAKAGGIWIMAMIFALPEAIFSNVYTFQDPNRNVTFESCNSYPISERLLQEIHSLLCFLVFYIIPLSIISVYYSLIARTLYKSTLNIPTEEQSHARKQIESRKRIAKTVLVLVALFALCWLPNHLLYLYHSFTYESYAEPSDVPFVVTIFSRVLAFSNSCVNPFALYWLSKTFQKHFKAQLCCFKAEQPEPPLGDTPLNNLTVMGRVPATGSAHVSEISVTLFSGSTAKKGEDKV

[11] = molecular target: T6, Bombesin receptor subtype-3 (Rattus norvegicus) (UniProt Q8K418); assay: Agonistic activity at rat BRS3 expressed in HEK293AEO cells at by aequorin bioluminescence assay relative to dY peptide; type: functional, cell-based
T6 sequence (whole entry): T5 sequence (Q8K418 whole entry)

Neuromedin-B receptor = Neuromedin-B receptor (Homo sapiens, UniProt P28336); assay: Displacement of [125I]-[D-Tyr6,beta-Ala11,Phe13,Nle14]bombesin from human bombesin BB1 receptor expressed in NFAT-CHO cells after 2 hrs by liquid scintillation counting; type: cell-based
[12] = molecular target: Gastrin-releasing peptide receptor (Homo sapiens, UniProt P30550); assay: Displacement of [125I]-[D-Tyr6,beta-Ala11,Phe13,Nle14]bombesin from human bombesin BB2 receptor expressed in NFAT-CHO cells after 2 hrs by liquid scintillation counting; type: cell-based
Sequence of Gastrin-releasing peptide receptor (P30550 whole entry): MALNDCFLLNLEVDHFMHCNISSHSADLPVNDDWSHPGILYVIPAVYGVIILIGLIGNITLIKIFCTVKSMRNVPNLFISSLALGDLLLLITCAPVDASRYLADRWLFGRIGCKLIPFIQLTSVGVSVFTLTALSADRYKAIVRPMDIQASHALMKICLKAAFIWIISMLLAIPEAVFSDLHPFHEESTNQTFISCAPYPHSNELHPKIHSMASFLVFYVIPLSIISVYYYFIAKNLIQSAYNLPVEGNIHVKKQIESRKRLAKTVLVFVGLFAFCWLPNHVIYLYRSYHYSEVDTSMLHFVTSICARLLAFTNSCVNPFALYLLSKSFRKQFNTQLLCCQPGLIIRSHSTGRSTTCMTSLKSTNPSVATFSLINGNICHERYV

Sequence of Neuromedin-B receptor (P28336 whole entry): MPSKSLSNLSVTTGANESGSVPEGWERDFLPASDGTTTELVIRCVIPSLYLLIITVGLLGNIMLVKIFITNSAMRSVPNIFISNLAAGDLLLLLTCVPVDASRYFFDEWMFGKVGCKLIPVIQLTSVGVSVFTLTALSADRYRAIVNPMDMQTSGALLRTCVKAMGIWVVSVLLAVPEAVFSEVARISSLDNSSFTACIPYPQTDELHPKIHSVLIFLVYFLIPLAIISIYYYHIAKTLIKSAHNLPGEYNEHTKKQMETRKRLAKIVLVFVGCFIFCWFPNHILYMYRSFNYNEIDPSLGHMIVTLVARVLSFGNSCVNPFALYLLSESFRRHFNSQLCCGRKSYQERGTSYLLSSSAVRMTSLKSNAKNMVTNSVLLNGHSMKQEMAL

pEC50 [1] | Activity [2] [%] | pEC50 [3] | Activity [4] [%] | bioavailability [5] [%] | clearance [6] [mL/min/kg] | Vd [7] [L/kg] | half-life [8] [h] | pIC50 [9] | pEC50 [10] | Activity [11] [%] | pIC50 (Neuromedin-B receptor) | pIC50 [12] | Compound | Activity (Rattus norvegicus) [%] | Activity (Mus musculus)
6.97 | 103 | 8.20 | 105 | 19 | 1.02 | 0.128 | 1.54 |  |  |  |  |  | CC(C)(C)Cc1cnc(CCc2ccc(-c3ccccc3C(=O)O)cc2)[nH]1 | 29 | inactive
5.72 | 74 | 6.62 | 98 |  |  |  |  | 5.43 | 6.76 | 101 | < 5.00 | < 5.00 | CCCCc1cnc(C(CCCO)Cc2ccc(-c3ccccc3C(=O)O)cc2)[nH]1 (configuration not stated) |  | 
5.57 | 78 | 7.03 | 116 | 16 | 1.3 | 0.1 | 1.56 |  |  |  |  |  | CCCCc1cnc(CCc2ccc(-c3ccccc3C(=O)O)cc2)[nH]1 |  | 
